ChEMBL document CHEMBL4842338, “System-oriented optimization of multi-target 2,6-diaminopurine derivatives: Easily accessible broad-spectrum antivirals active against flaviviruses, influenza virus and SARS-CoV-2” (Eur J Med Chem, 2021)
Calls of active or inactive are those of the source. The calls are words filed in the database; no cut-off is given here.

Columns and labels:
Influenza A virus [1] = test: Antiviral activity against Influenza A/California/04/2009H1N1 infected in human A549 cells assessed as reduction in viral protein expression at 20 uM pretreated for 2 hrs followed by staining with anti-Flu antibody observed at 24 hrs post infection by In-cell western assay; format: functional, organism-based
[2] = Inhibition of DENV NS5-MTase domain using GpppA2'OMe-RNA74 as a substrate incubated for 30 mins by filter binding assay; set-up: species or system dengue virus type 2; conditions: read-out: IC50
Summary of the method: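 MTase (1 μM) incubated with increasing inhibitor in 40 mM Tris-HCl pH 7.5, 5 mM DTT, 10 μM AdoMet ([3H]-labelled), 0.5 μM GpppA2′OMe-RNA74 substrate, 30 °C for 30 min; stopped in ice-cold 100 μM AdoHcy; DEAE filter binding, scintillation counting.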

SARS-CoV-2 = test: Antiviral activity against SARS-COV 2 infected in human Calu-3 cells assessed as inhibition of viral replication at MOI of 0.01 followed by removal of test compound after cell virus adsorption incubated for 72 hrs by ENTRY-DYRA method; format: functional, organism-based; conditions: Severe acute respiratory syndrome coronavirus 2, Calu-3, 72 h
Huh-7 [3] = test: Effect on formation of DENV replication complex in human Huh-7 cells assessed as reduction in expression of NS3 at 50 uM measured after 8 to 24 hrs by DAPI staining based confocal microscopy analysis; format: functional, cell-based; conditions: time 8-24 hrs
Summary of the method: (§1)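 Huh-7 cells (1 × 10⁴) on coverslips infected with DENV-2 (MOI 0.05), treated (100 or 50 μM as listed), fixed in 4% paraformaldehyde at 8, 12, 16, 24 h; anti-NS3/anti-NS5 with Alexa 488/568 secondaries, DAPI; confocal, 5 random fields at 40×; % positive cells; 2-way ANOVA with Dunnett.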

West Nile virus = test: Antiviral activity against West Nile virus lineage 1 (Italy/2009) infected in pre-seeded Huh-7 cells assessed as inhibition of viral replication incubated for 48 hrs by immunodetection based direct yield reduction assay; format: functional, organism-based; conditions: huh-7
MDCK = test: Cytotoxicity against MDCK cells assessed as reduction in cell viability measured after 24 hrs by MTT assay; format: cell-based, Canis lupus familiaris; conditions: dog, mdck, 24 h
Huh-7 [4] = test: Effect on formation of DENV replication complex in human Huh-7 cells assessed as reduction NS3:NS5 colocalization into nucleus at 50 uM measured after 16 to 24 hrs by DAPI staining based confocal microscopy analysis; format: functional, cell-based; conditions: time 16-24 hrs
Summary of the method: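 DENV-2-infected Huh-7 cells (MOI 0.05) treated at 50 μM, fixed at 8–24 h, stained for NS3/NS5; confocal colocalization by Manders coefficients with Costes P ≥95% as signal; versus untreated control; repeated at least twice.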

Influenza A virus [5] = test: Antiviral activity against Influenza A Puerto Rico/8/34/H1N1 infected in human A549 cells assessed as reduction in viral protein expression at 20 uM treated for 2 to 6 hrs post infection and measured following infection of MDCK cells with supernatant for 24 hrs by time-of-addition assay; format: functional, organism-based; conditions: A/Puerto Rico/8/1934(H1N1), time 2-6 hrs
[6] = Selectivity index, ratio of CC50 for human Huh-7 cells to IC50 for Zika virus H/PF/2013 infected in pre-seeded Huh-7 cells assessed as inhibition of viral replication incubated for 72 hrs by immunodetection based direct yield reduction assay; format: toxicity, cell-based; conditions: read-out: Selectivity Index
Summary of the method: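 Direct yield reduction in Huh7 cells (7000/well), infected with 50 TCID₅₀ of DENV or ZIKV, or 25 TCID₅₀ of WNV. Adsorption 1 h at 37 °C, then virus removed and serial compound dilutions added. Incubated 72 h (DENV, ZIKV) or 48 h (WNV). Viral antigen immunodetected on the monolayer. IC₅₀ by non-linear regression, mean of three experiments. SI = CC₅₀ (Huh7, CellTiter-Glo luminescence)/IC₅₀.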

Huh-7 [7] = test: Effect on formation of DENV replication complex in human Huh-7 cells assessed as reduction in expression of NS5 at 50 uM measured after 8 to 24 hrs by DAPI staining based confocal microscopy analysis; format: functional, cell-based; conditions: time 8-24 hrs; summary of the method: as §1
Influenza A virus [8] = test: Antiviral activity against Influenza A Puerto Rico/8/34/H1N1 infected in MDCK cells assessed as inhibition of viral replication measured in supernatants of infected cells after 24 hrs by hemagglutination assay; format: functional, organism-based; conditions: A/Puerto Rico/8/1934(H1N1)
Influenza A virus [9] = test: Antiviral activity against Influenza A Puerto Rico/8/34/H1N1 infected in human A549 cells assessed as inhibition of hemagglutinin expression at 20 uM treated post viral infection for 24 hrs followed by infection of fresh cell monolayer of A549 cells with supernatant for 24 hrs by In-cell western assay; format: functional; conditions: A/Puerto Rico/8/1934(H1N1)
Summary of the method: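 A549 cells infected with PR8 H1N1 and given 20 μM compound: 2 h before infection (PRE), 1 h during adsorption (DUR), or 24 h after adsorption (POST); supernatants used to infect fresh monolayers for 24 h; anti-HA in-cell western; RFU as % of untreated infected; 3 replicates from two experiments.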

Influenza A virus [10] = test: Antiviral activity against Influenza A virus (A/California/04/2009(H1N1)) infected in human A549 cells assessed as reduction in viral protein expression at 20 uM treated for 2 to 6 hrs post infection and measured following infection of MDCK cells with supernatant for 24 hrs by time-of-addition assay; format: functional, organism-based; conditions: time 2-6 hrs
[11] = target: PIK3CA (Phosphatidylinositol 4,5-bisphosphate 3-kinase catalytic subunit alpha isoform) (Homo sapiens, UniProt P42336); test: Inhibition of human full length PIK3CA assessed as residual activity at 5 uM using PI:PS (1:3) as a substrate incubated for 10 mins by scintillation counting analysis relative to control; conditions: full length PIK3CA enzyme, probe PI:PS (1:3), read-out: Activity
PIK3CA (Phosphatidylinositol 4,5-bisphosphate 3-kinase catalytic subunit alpha isoform), sequence (P42336 whole entry, canonical isoform): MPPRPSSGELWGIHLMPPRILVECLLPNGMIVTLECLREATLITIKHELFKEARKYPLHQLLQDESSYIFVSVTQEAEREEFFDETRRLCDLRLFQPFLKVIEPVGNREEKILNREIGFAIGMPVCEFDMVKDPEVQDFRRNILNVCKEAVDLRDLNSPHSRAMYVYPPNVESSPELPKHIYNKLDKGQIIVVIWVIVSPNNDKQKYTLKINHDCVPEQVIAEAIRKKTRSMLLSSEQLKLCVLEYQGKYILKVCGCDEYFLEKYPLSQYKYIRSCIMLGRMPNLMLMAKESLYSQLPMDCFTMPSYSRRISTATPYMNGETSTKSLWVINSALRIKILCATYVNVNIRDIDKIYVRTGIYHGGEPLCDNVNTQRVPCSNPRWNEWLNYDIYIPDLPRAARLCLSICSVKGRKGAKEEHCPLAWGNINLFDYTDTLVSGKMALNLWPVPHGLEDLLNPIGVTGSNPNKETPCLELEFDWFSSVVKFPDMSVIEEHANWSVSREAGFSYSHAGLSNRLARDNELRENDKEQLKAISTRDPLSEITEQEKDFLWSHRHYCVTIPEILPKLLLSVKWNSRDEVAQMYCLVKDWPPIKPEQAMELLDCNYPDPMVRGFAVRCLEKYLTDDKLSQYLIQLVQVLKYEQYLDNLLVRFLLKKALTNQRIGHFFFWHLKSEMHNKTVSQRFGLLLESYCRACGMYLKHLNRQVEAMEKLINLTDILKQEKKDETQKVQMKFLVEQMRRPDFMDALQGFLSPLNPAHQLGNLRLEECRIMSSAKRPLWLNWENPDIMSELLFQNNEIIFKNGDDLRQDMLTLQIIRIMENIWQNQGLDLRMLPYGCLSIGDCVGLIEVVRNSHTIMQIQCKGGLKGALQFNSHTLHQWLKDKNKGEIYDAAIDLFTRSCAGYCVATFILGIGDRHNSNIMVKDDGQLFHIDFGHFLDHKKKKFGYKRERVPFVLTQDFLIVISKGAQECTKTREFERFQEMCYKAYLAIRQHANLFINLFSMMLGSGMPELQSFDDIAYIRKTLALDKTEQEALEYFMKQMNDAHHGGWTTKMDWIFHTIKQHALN
Summary of the method: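 Radiometric kinase reaction with 10–50 ng enzyme and compound fixed at 5 μM, 10 μL at 30 °C for 10 min. Reactions spotted on filter and counted by scintillation. Residual activity is the mean ± SD of two independent experiments.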

Influenza A virus [12] = test: Antiviral activity against Influenza A Puerto Rico/8/34/H1N1 infected in human A549 cells assessed as inhibition of hemagglutinin expression at 20 uM treated immediately after infection for 2 to 6 hrs followed by maintaining cells in fresh medium without compound for 24 hrs followed by infecting monolayer MDCK cells with supernatant for 24 hrs by time-of-addition assay; format: functional, organism-based; conditions: A/Puerto Rico/8/1934(H1N1), time 2-6 hrs
Summary of the method: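 A549 cells infected with PR8 H1N1 received 20 μM compound immediately after adsorption for 2, 4 or 6 h, then fresh medium to 24 h; supernatants infected fresh MDCK for 24 h; anti-HA in-cell western; RFU % vs untreated infected; 4 replicates from two experiments.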

Influenza A virus [13] = test: Antiviral activity against Influenza A Puerto Rico/8/34/H1N1 infected in human A549 cells assessed as inhibition of hemagglutinin expression at 20 uM treated 2 to 6 hrs post infection for 24 hrs followed by infection in fresh monolayer of MDCK cells with supernatant for 24 hrs by time-of-addition assay; format: functional, organism-based; conditions: A/Puerto Rico/8/1934(H1N1), time 2-6 hrs
Influenza A virus [14] = test: Antiviral activity against Influenza A/California/04/2009H1N1 infected in human A549 cells assessed as reduction in viral protein expression at 20 uM treated for 1 hr during viral adsorption followed by staining with anti-Flu antibody observed at 24 hrs post infection by In-cell western assay; format: functional, organism-based

SMILES: FC(F)(F)c1cccc(Nc2nc(NCCOc3ccccc3)nc3[nH]cnc23)c1
- Activity (Influenza A virus [1]): Active
- IC50 [2]: 112 µM
- IC50 (SARS-CoV-2): 1.9 µM
- Activity (Huh-7 [3]): Active
- IC50 (West Nile virus): Not Active
- CC50 (MDCK): 77 µM
- Activity (Huh-7 [4]): Active
- Activity (Influenza A virus [5]): Active
- selectivity ratio at 72 h [6]: 250
- Activity (Huh-7 [7]): Active
- IC50 (Influenza A virus [8]): 5.3 µM
- inhibition at 20 µM (Influenza A virus [9]): 50%
- Activity (Influenza A virus [10]): Active
- activity at 10 min, 5 µM [11]: 66%
- Activity (Influenza A virus [12]): Active
- Activity (Influenza A virus [13]): inactive
- Activity (Influenza A virus [14]): Active
